Measurements as given in ChEMBL document CHEMBL1130313, “1-[(omega-aminoalkyl)amino]-4-[N-(omega-aminoalkyl)carbamoyl]-9-oxo-9, 10-dihydroacridines as intercalating cytotoxic agents: synthesis, DNA binding, and biological evaluation” (J Med Chem, 1997).

Columns and labels:
A2780 = experiment: Cytotoxic potency required to inhibit A2780 cell growth by 50% after cell drug contact for 96 hrs; assay type: functional, cell-based; settings: Homo sapiens, A2780, 96 h
Procedure, shortened: (§1)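 Human ovarian carcinoma (A2780, CH1, SKOV-3) or melanoma G-361 cells were plated at 100-5000 cells and allowed to adhere overnight. Aqueous drug at pH 7.0, diluted from DMSO stock, was applied at various concentrations for 96 h continuous exposure at 37 °C. Growth was measured by sulforhodamine B protein staining. IC50 is 50% growth inhibition versus untreated controls.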

[1] = Partition coefficient (logP); assay type: physicochemical; settings: octanol/water
Calf thymus DNA [2] = experiment: Inhibitory concentration against ethidium:Calf thymus DNA(0.1:1) binding at pH 5; assay type: nucleic-acid assay; settings: Bos taurus
Procedure, shortened: (§2)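 Q (quenching) assay at pH 5: DNA at 20 μM DNAp (CT-DNA, [poly(dA-dT)]2 or [poly(dG-dC)]2) with 2 μM ethidium bromide. Buffer is 9.3 mM NaCl, 2 mM NaOAc, 0.1 mM EDTA, 0.01 M ionic strength. Drug (stock ~5 mM in DMSO) is added serially at 20 °C. Fluorescence is read with excitation 546 nm and emission 595 nm. Q is the concentration halving bound-ethidium fluorescence; mean of three.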

Calf thymus DNA [3] = experiment: Inhibitory concentration against ethidium:calf thymus DNA (1.26:1) binding at pH 5; assay type: nucleic-acid assay; settings: Bos taurus
Procedure, shortened: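 Ethidium displacement at pH 5: 1.26 μM ethidium bromide with 1 μM CT-DNA in 9.3 mM NaCl, 2 mM NaOAc, 0.1 mM EDTA. Drug (stock ~5 mM in DMSO) is added serially at 20 °C. Fluorescence is read with excitation 546 nm and emission 595 nm. C50 is the concentration reducing bound-ethidium fluorescence by 50%; mean of three.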

Calf thymus DNA [4] = experiment: Inhibitory concentration against ethidium:Calf thymus DNA (1.26:1) binding at pH 7; assay type: nucleic-acid assay; settings: Bos taurus
Procedure, shortened: (§3)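 Ethidium displacement at pH 7: 1.26 μM ethidium bromide with 1 μM CT-DNA in 10 mM TES, 0.1 mM EDTA. Drug (stock ~5 mM in DMSO) is titrated in at 20 °C. Read-out is excitation 546 nm, emission 595 nm. C50 is the drug concentration cutting bound-ethidium fluorescence by 50%; mean of three determinations.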

CH1 [5] = experiment: Cytotoxic potency required to inhibit CH1 cell growth by 50%; assay type: functional, cell-based; settings: Homo sapiens; procedure, shortened: as §1
Nucleic Acid [6] = experiment: Concentration required to give 50% fluorescence quenching of bound ethidium for [ethidium]: [(poly dG-dC)]2 DNA in ratio of 0.1:1 at pH 5; assay type: nucleic-acid assay; procedure, shortened: as §2
Nucleic Acid [7] = experiment: Concentration required to give 50% fluorescence quenching of bound ethidium for [ethidium]: [poly(dA-dT)]2 DNA in ratio of 0.1:1 at pH 5; assay type: nucleic-acid assay; procedure, shortened: as §2
G-361 = experiment: Cytotoxic potency required to inhibit G-361 cell growth by 50%; assay type: functional, cell-based; settings: Homo sapiens; procedure, shortened: as §1
HT-29 = experiment: Cytotoxic potency required to inhibit HT-29 cell growth by 50% after cell drug contact for 144 hrs; assay type: functional, cell-based; settings: Homo sapiens, HT-29, 144 h
L1210 = experiment: Cytotoxic potency required to inhibit L1210 cell growth by 50% after cell drug contact for 48 hrs; assay type: functional, cell-based; settings: Mus musculus, L1210, 48 h
Procedure, shortened: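 Mouse L1210 leukemia cells at 5 × 10^4 cells/mL were exposed for 48 h at 37 °C to aqueous drug solutions (≤0.5% v/v DMSO). Surviving cells were counted by Coulter counter against drug-free controls to give IC50. Assays were done in duplicate.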

SK-OV-3 = experiment: Cytotoxic potency required to inhibit SKOV-3 cell growth 50%; assay type: functional, cell-based; settings: Homo sapiens; procedure, shortened: as §1
CH1 [8] = experiment: Cytotoxic potency against CH1 cell proliferation; assay type: functional, cell-based; settings: Homo sapiens; procedure, shortened: as §1
Calf thymus DNA [9] = experiment: Inhibitory concentration against ethidium:Calf thymus DNA(1.26:1) binding at pH 7; assay type: nucleic-acid assay; settings: Bos taurus; procedure, shortened: as §3

Row | Compound | logP [1] | Q (Calf thymus DNA [2]) | C50 (Calf thymus DNA [3]) | C50 (Calf thymus DNA [4]) | Q (Nucleic Acid [6]) | Q (Nucleic Acid [7]) | C50 (Calf thymus DNA [9]) | IC50 (A2780) | IC50 (CH1 [5]) | IC50 (G-361) | IC50 (HT-29) | IC50 (L1210) | IC50 (SK-OV-3) | IC50 (CH1 [8])
1 | CCN(CC)CCNC(=O)c1ccc(NCCN(CC)CC)c2c(O)c3ccccc3nc12 | 7.25 | 27 µM | 20 µM | 2.3 µM | 36 µM | 19 µM | – | 760 nM | 1250 nM | 6200 nM | 5700 nM | 3300 nM | 2400 nM | –
2 | O=c1c2ccccc2[nH]c2ccccc12 [ACRIDONE] | – | > 400 µM | – | – | 340 µM | > 500 µM | – | > 100000 nM | 77000 nM | > 100000 nM | – | > 100000 nM | > 100000 nM | –
3 | N=C(N)c1ccc(/N=N/Nc2ccc(C(=N)N)cc2)cc1 | – | 9 µM | 4.4 µM | 1.5 µM | 19 µM | 5 µM | – | – | – | – | – | – | – | –
4 | O=C(NCCN1CCCCC1)c1ccc(NCCN2CCCCC2)c2c(O)c3ccccc3nc12 | 7.73 | 4.4 µM | 0.83 µM | 0.28 µM | 5.6 µM | 3.4 µM | – | 24 nM | 1200 nM | 670 nM | 450 nM | 1200 nM | 620 nM | –
5 | Nc1ccc2cc3ccc(N)cc3nc2c1 | – | 20 µM | – | – | 14 µM | 24 µM | – | – | – | – | – | – | – | –
6 | c1ccc2nc3ccccc3cc2c1 [ACRIDINE] | – | 24 µM | 142 µM | 320 µM | 22 µM | 26 µM | – | > 100000 nM | – | – | – | – | – | –
7 | O=C(NCCN1CCOCC1)c1ccc(NCCN2CCOCC2)c2c(O)c3ccccc3nc12 | 4.42 | 4.8 µM | 16 µM | 3.7 µM | 6 µM | 3.7 µM | – | 1500 nM | 1250 nM | 7200 nM | 4500 nM | 440 nM | 7400 nM | –
8 | Nc1ccc2c(O)c3ccc(N)cc3nc2c1 | – | 340 µM | 660 µM | 630 µM | 280 µM | > 400 µM | – | 37000 nM | > 100000 nM | – | – | 35000 nM | > 100000 nM | –
9 | Cn1cc(NC(=O)c2cc(NC(=O)c3cc(NC=O)cn3C)cn2C)cc1C(=O)NCCC(=N)N | – | 39.5 µM | 5 µM | 1.3 µM | 130 µM | 1.6 µM | – | – | – | – | – | – | – | –
10 | CN(C)CCNC(=O)c1ccc(NCCN(C)C)c2c(=O)c3ccccc3[nH]c12 | 5.12 | 3.3 µM | 1.1 µM | 0.34 µM | 3.5 µM | 3.1 µM | – | 15 nM | – | 15 nM | 94 nM | 44 nM | 400 nM | 20 nM
11 | O=C1c2c(O)ccc(O)c2C(=O)c2c(NCCNCCO)ccc(NCCNCCO)c21 [MITOXANTRONE] | – | 0.34 µM | 0.021 µM | 0.037 µM | 0.37 µM | 0.32 µM | – | 0.55 nM | 2.65 nM | 0.65 nM | 10 nM | 0.4 nM | – | –
12 | O=C(NCCNCCO)c1ccc(NCCNCCO)c2c(O)c3ccccc3nc12 | 3.15 | 3.2 µM | 1.7 µM | – | 4.1 µM | 2.6 µM | 0.36 µM | 4800 nM | 165 nM | 15500 nM | > 23000 nM | 4000 nM | 21500 nM | –
13 | COc1cc(NS(C)(=O)=O)ccc1Nc1c2ccccc2nc2ccccc12 | – | 3.8 µM | 8.9 µM | – | 4.5 µM | 25 µM | – | – | – | – | – | – | – | –

The next lines start with results.

Row | logP [1] | Q (Calf thymus DNA [2]) | C50 (Calf thymus DNA [3]) | C50 (Calf thymus DNA [4]) | Q (Nucleic Acid [6]) | Q (Nucleic Acid [7]) | C50 (Calf thymus DNA [9]) | Compound | IC50 (A2780) | IC50 (CH1 [5]) | IC50 (G-361) | IC50 (HT-29) | IC50 (L1210) | IC50 (SK-OV-3) | IC50 (CH1 [8])
14 | 5.68 | 2.1 µM | 0.61 µM | 0.17 µM | 2.4 µM | 1.8 µM | – | CN(C)CCNC(=O)c1ccc(NCCN(C)C)c2c(O)c3cc([N+](=O)[O-])ccc3nc12 | 42 nM | 175 nM | 1800 nM | 190 nM | 460 nM | 210 nM | –
15 | 4.77 | 4.8 µM | 2.2 µM | 0.37 µM | 5.4 µM | 4.4 µM | – | CN(C)CCNC(=O)c1ccc(NCCN(C)C)c2c(O)c3cc(O)ccc3nc12 | 51 nM | 640 nM | 300 nM | 2000 nM | 140 nM | 170 nM | –
16 | 5.32 | 5.8 µM | 3.1 µM | 0.69 µM | 6.5 µM | 5.3 µM | – | COc1ccc2nc3c(C(=O)NCCN(C)C)ccc(NCCN(C)C)c3c(O)c2c1 | 57 nM | 490 nM | 1250 nM | 500 nM | 410 nM | 420 nM | –
17 | 4.21 | 14 µM | 4.8 µM | 0.94 µM | 15 µM | 13 µM | – | CN(C)CCNC(=O)c1ccc(N(C)CCN(C)C)c2c(O)c3ccccc3nc12 | 410 nM | 3400 nM | 1500 nM | 3000 nM | 1650 nM | 1000 nM | –
18 | 5.76 | 4.8 µM | 3.2 µM | 0.38 µM | 6.6 µM | 3.2 µM | – | CN(C)CCCNC(=O)c1ccc(NCCCN(C)C)c2c(O)c3ccccc3nc12 | 110 nM | 335 nM | 3600 nM | 580 nM | 520 nM | 400 nM | –
19 | 4.09 | 4.2 µM | 2 µM | 0.35 µM | 4.7 µM | 3.8 µM | – | CN(C)CCNC(=O)c1ccc(NCCNCCO)c2c(O)c3ccccc3nc12 | 17 nM | 16 nM | 280 nM | 140 nM | 35 nM | 170 nM | –
